Data taken from publication PMC4100979 (Chembiochem : a European journal of chemical biology, 2013).
“Also recorded” adds a separate entry of the source.

Columns and labels:
INS 832/3 cells = experiment: Insulin secretion; assay type: cell-based, rat; conditions: 20 mM glucose vs 1 mM glucose, 2 hour incubation; p<0.05
Outline: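 INS 832/3 cells were seeded at 500,000/well and grown 72 h. They were rinsed in HBSS with 1 mM glucose, then held 2 h in the same. Medium was replaced with the test glucose level (1 or 20 mM) ± secretagogues for 2 h. Secreted insulin was measured by rat insulin ELISA (ng/ml) and expressed as % of the mean 1 mM glucose secretion within each experiment.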

GLP-1R on βTC3 cells = target: T1, GLP-1R on βTC3 cells (Mus musculus, UniProt O35659); experiment: Saturation binding of bivalent Eu-labelled ligand in presence of unlabelled Glb; conditions: 300 nM Glb, below 35 nM Eu-ligand
T1 sequence (O35659 22-463): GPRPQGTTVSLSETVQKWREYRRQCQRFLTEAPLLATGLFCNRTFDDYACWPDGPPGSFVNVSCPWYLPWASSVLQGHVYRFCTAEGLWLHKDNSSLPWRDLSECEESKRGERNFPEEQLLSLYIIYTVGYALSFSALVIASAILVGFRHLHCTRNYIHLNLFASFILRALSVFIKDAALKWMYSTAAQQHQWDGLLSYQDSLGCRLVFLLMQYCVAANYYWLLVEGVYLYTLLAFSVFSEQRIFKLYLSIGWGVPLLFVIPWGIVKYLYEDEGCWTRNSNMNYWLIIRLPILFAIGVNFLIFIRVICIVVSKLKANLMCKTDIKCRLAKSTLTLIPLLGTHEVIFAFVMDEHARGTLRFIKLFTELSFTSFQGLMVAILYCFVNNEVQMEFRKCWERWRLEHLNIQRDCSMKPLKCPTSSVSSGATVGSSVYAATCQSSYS

[1] = test system: GLP-1R and SUR1 on βTC3 cells; experiment: Competition of 15 nM Eu-GLP-1/Glb 10 by unlabelled monomers in live βTC3 cells; assay type: binding; conditions: 1.6 nM monomer vs 15 nM Eu-GLP-1/Glb 10, 1 hr, Figure 3
Outline: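 βTC3 cells, ~70,000/well, grown 3 days. They were exposed for 1 h to 15 nM Eu-labelled bivalent ligand with 4.1 fM or 1.6 nM unlabelled GLP-1 or Glb, in RPMI binding medium (1 mM 1,10-phenanthroline, 200 mg/L bacitracin, 0.5 mg/L leupeptin, 0.2% BSA). Non-specific binding was not measured. Cells were washed three times, then given enhancement solution for ≥30 min at 37°C. Eu time-resolved fluorescence was read at 340/615 nm. Quadruplicates unless noted.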

| Compound | induction of insulin secretion by glucose (INS 832/3 cells) | effect of unlabelled Glb on high affinity binding of Eu-GLP-1/Glb 10 (GLP-1R on βTC3 cells) | effect of unlabelled monomer on bivalent binding [1] |
| --- | --- | --- | --- |
| OC[C@H]1OC(O)[C@H](O)[C@@H](O)[C@@H]1O (stereo partly shown) [glucose] | ~ 4 fold |  |  |
| COc1ccc(Cl)cc1C(=O)NCCc1ccc(S(=O)(=O)NC(=O)NC2CCCCC2)cc1 [Glb, glibenclamide] |  | blocks high affinity binding; also recorded: blocked the high affinity binding | bivalent binding is lost |
| GLP-1: unlabelled GLP-1 monomer used as competitor |  |  | bivalent binding is lost |
